35 compounds from ChEMBL document CHEMBL4765483 (J Med Chem, 2021) can be followed below.

Experiment [1] concerns the target T1, Adenosine receptor A1 (Homo sapiens) (UniProt P30542).
T1 sequence (whole entry): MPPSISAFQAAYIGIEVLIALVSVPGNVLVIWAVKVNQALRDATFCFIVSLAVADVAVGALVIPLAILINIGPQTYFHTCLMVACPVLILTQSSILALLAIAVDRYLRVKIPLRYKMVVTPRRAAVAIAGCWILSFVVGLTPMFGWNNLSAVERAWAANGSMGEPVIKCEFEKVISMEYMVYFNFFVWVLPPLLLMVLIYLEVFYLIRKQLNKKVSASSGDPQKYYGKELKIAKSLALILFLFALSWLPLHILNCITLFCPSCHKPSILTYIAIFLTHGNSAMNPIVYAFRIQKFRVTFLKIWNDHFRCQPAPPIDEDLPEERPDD
In words: Displacement of [3H]DPCPX from human adenosine A1 receptor expressed in CHO cell membranes at 1 uM incubated for 60 mins by scintillation counting method. Conditions: Cell membrane.

In experiment [2] the target is T2, Adenosine receptor A3 (Homo sapiens) (UniProt P0DMS8).
T2 sequence (whole entry): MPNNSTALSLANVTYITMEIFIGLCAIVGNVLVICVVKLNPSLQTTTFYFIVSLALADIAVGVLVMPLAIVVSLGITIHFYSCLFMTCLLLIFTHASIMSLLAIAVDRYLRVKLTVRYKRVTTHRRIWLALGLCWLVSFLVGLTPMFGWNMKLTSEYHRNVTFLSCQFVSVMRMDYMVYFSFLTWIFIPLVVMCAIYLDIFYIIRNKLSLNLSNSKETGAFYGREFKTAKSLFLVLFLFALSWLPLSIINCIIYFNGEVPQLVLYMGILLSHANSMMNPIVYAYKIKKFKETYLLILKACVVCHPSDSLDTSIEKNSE
In words: Displacement of [3H]NECA from adenosine A3 receptor expressed in human HeLa cell membranes at 1 uM incubated for 180 mins by scintillation counting method. Conditions: Cell membrane. The method in brief: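 hA3AR in HeLa membranes (3 pmol/mg protein) with 10 nM [3H]NECA (KD 8.7 nM); nonspecific binding with 100 μM R-PIA; incubated 180 min at 25 °C, washed, filtered, radioactivity counted.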

Experiment [3] concerns the target Adenosine receptor A2a (Homo sapiens) (UniProt P29274). In words: Displacement of [3H]ZM2421385 from adenosine A2A receptor expressed in human HeLa cell membranes at 1 uM incubated for 30 mins by scintillation counting method. Conditions: Cell membrane.
For a further experiment, the target named is T3, Adenosine receptor A2b (Homo sapiens, UniProt P29275).
T3 sequence (P29275 whole entry): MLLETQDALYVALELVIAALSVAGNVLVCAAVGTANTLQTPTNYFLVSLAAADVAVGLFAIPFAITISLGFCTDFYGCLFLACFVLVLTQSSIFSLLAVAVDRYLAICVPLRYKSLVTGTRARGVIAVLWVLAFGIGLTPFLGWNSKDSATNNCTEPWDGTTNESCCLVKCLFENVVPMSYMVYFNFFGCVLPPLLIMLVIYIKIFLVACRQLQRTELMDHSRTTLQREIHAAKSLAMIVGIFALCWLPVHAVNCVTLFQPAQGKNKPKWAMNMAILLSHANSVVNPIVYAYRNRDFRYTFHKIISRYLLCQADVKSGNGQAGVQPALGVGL
The experiment is described as follows: Displacement of [3H]DPCPX from human adenosine A2B receptor expressed in HEK293 cell membranes incubated for 30 mins by scintillation counting method. More on the design: species or system Cell membrane.

pKi: −log10 of the molar value.

Sequence of Adenosine receptor A2a (Homo sapiens) (P29274 whole entry): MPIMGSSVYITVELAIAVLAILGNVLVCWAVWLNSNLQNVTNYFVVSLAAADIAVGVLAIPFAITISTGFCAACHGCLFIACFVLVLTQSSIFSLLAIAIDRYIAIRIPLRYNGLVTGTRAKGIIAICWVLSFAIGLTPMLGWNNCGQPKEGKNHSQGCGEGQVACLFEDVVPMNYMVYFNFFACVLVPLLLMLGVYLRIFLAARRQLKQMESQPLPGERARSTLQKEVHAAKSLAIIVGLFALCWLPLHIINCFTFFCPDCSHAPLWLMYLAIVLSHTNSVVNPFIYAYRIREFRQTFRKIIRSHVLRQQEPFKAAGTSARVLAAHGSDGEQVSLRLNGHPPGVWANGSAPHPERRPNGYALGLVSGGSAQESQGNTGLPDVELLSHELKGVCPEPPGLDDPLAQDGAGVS

As to `CC1=C(c2ncc(C)o2)C(c2ccsc2)NC(=O)N1` (racemic), the figures for the inhibition in experiment [1], in experiment [2] and in experiment [3] were 34%, 2% and 20%, respectively. On Adenosine receptor A2b, this compound gave a pKi of 5.95.

In the case of `CC1=C(C(=O)OCC2CCC2)C(c2ccsc2)NC(=O)N1` (racemic), the inhibition in experiment [1] turned out to be 48%; in experiment [2], 2%; in experiment [3], 32%. This compound also showed a pKi on Adenosine receptor A2b of 5.98.

For `CC1=C(C(=O)OCc2ccccc2)C(c2cccs2)NC(=O)N1` (racemic), the figures for the inhibition in experiment [1], in experiment [2] and in experiment [3] were 45%, 8% and 30%, respectively. The pKi at Adenosine receptor A2b is 5.72.

In the case of `CC1=C(C(=O)OC2CCC2)C(c2ccoc2)NC(=O)N1` (racemic), the inhibition was determined as 20% in experiment [1], 1% in experiment [2] and 32% in experiment [3]. Besides, the negative-log Ki (pKi) at Adenosine receptor A2b was 6.51.

With `CCCOC(=O)C1=C(C)NC(=O)NC1c1cccs1` (racemic), the figures for the inhibition in experiment [1], in experiment [2] and in experiment [3] were 43%, 32% and 30%, respectively. For the same compound, at Adenosine receptor A2b, the pKi was 5.82.

Turning to `CC1=C(C(=O)CC(C)C)C(c2ccco2)NC(=O)N1` (racemic), the inhibition in experiment [1] worked out at 16%; in experiment [2], 31%; in experiment [3], 6%. The pKi on Adenosine receptor A2b is 6.62.

As to `CCCOC(=O)C1=C(C)NC(=O)NC1c1ccsc1` (racemic), the inhibition in experiment [1] was determined as 44%; in experiment [2], 6%; in experiment [3] it was 48%. This compound gave a pKi at Adenosine receptor A2b of 6.70.

Take `CC1=C(C(=O)OC2CCC2)C(c2cccs2)NC(=O)N1` (racemic): the inhibition in experiment [1] was 24%; in experiment [2], 2%; in experiment [3], 26%. Also, the negative logarithm of the Ki (pKi) at Adenosine receptor A2b is 5.96.

On to `CC1=C(C(=O)SC(C)C)C(c2ccoc2)NC(=O)N1` (racemic), for which the values for the inhibition in experiment [1], in experiment [2] and in experiment [3] were 9%, 3% and 2%, respectively. Besides, the pKi on Adenosine receptor A2b is 6.20.

As to `CC1=C(C(=O)OCC2CC2)C(c2cccs2)NC(=O)N1` (racemic), the results for the inhibition in experiment [1], in experiment [2] and in experiment [3] were 23%, 1% and 27%, respectively. The same compound showed a pKi on Adenosine receptor A2b of 5.80.

With `CC1=C(C(=O)CC(C)C)C(c2ccoc2)NC(=O)N1` (racemic), the results for the inhibition in experiment [1], in experiment [2] and in experiment [3] were 23%, 18% and 20%, respectively. At Adenosine receptor A2b, this compound showed a pKi of 6.00.

Regarding `CC1=C(C(=O)OC2CCCC2)C(c2ccco2)NC(=O)N1` (racemic), the inhibition in experiment [1] came to 1%; in experiment [2], 14%; in experiment [3], 23%. In addition, the pKi at Adenosine receptor A2b is 6.24.

As for `CC1=C(C(=O)OCc2ccccc2)C(c2ccoc2)NC(=O)N1` (racemic), the inhibition in experiment [1] was determined as 41%; in experiment [2], 1%; in experiment [3] it was 24%. The same compound showed a pKi on Adenosine receptor A2b of 5.18.

In the case of `CC1=C(C(=O)OCC2CCC2)C(c2cccs2)NC(=O)N1` (racemic), the inhibition is 39% in experiment [1], 1% in experiment [2] and 22% in experiment [3]. The pKi on Adenosine receptor A2b is 5.55.

As to `CC1=C(c2ncc(C)o2)C(c2ccco2)NC(=O)N1` (racemic), the inhibition in experiment [1] came out at 27%; in experiment [2], 4%; in experiment [3], 23%. The same compound showed a pKi at Adenosine receptor A2b of 6.04.

On to `CC1=C(C(=O)OC2CCC2)C(c2ccco2)NC(=O)N1` (racemic), for which the results for the inhibition in experiment [1], in experiment [2] and in experiment [3] were 19%, 1% and 41%, respectively. This compound also had a pKi at Adenosine receptor A2b of 7.02.

Turning to `CC1=C(C(=O)OCC2CCC2)C(c2ccco2)NC(=O)N1` (racemic), the values for the inhibition in experiment [1], in experiment [2] and in experiment [3] were 42%, 1% and 22%, respectively. In addition, the pKi at Adenosine receptor A2b was 6.25.

As to `CC1=C(C(=O)OCc2ccccc2)C(c2ccsc2)NC(=O)N1C` (racemic), the inhibition amounted to 46% in experiment [1], 14% in experiment [2] and 30% in experiment [3]. On Adenosine receptor A2b, this compound showed a pKi of 5.34.

As to `CC1=C(C(=O)OC(C)C)[C@@H](c2ccco2)NC(=S)N1`, the inhibition worked out at 8% in experiment [1], 1% in experiment [2] and 13% in experiment [3]. This compound also had a pKi on Adenosine receptor A2b of 8.20.

Turning to `CC1=C(C(=O)OC(C)(C)C)C(c2ccoc2)NC(=S)N1` (racemic), the figures for the inhibition in experiment [1], in experiment [2] and in experiment [3] were 18%, 19% and 15%, respectively. The pKi at Adenosine receptor A2b was 5.72.

As for `CCC(C)OC(=O)C1=C(C)NC(=O)NC1c1ccco1` (racemic), the inhibition in experiment [1] is 6%; in experiment [2], 3%; in experiment [3], 1%. In addition, on Adenosine receptor A2b, the pKi was 7.07.

For `CC1=C(C(=O)OC2CCCC2)C(c2ccoc2)NC(=O)N1` (racemic), the inhibition was 6% in experiment [1], 1% in experiment [2] and 1% in experiment [3]. Besides, the pKi on Adenosine receptor A2b is 6.00.

In the case of `CCC(C)OC(=O)C1=C(C)NC(=O)NC1c1ccoc1` (racemic), the values for the inhibition in experiment [1], in experiment [2] and in experiment [3] were 13%, 11% and 1%, respectively. At Adenosine receptor A2b, this compound showed a pKi of 6.70.

As to `CC1=C(C(=O)OC2CCCC2)C(c2ccsc2)NC(=O)N1` (racemic), the inhibition in experiment [1] was 5%; in experiment [2], 5%; in experiment [3], 1%. The pKi at Adenosine receptor A2b is 6.18.

On to `CC1=C(C(=O)OC(C)(C)C)C(c2ccoc2)NC(=O)N1` (racemic), for which the inhibition in experiment [1] was 11%; in experiment [2] it was 2%; in experiment [3], 9%. On Adenosine receptor A2b, this compound showed a pKi of 5.35.

For `CC1=C(C(=O)OCC2CCC2)C(c2ccoc2)NC(=O)N1` (racemic), the inhibition in experiment [1] was 46%; in experiment [2], 2%; in experiment [3], 25%. The same compound had a pKi on Adenosine receptor A2b of 6.13.

With `CCCOC(=O)C1=C(C)NC(=O)NC1c1ccoc1` (racemic), the inhibition in experiment [1] was 50%; in experiment [2], 11%; in experiment [3], 45%. Besides, at Adenosine receptor A2b, the pKi was 5.92.

For `CC1=C(C(=O)OC2CCC2)C(c2ccsc2)NC(=O)N1` (racemic), the inhibition in experiment [1] is 40%; in experiment [2], 3%; in experiment [3], 41%. The compound further showed a pKi at Adenosine receptor A2b of 6.39.

For the compound `CC1=C(C(=O)OCc2ccccc2)C(c2ccco2)NC(=O)N1` (racemic), the inhibition in experiment [1] was 36%; in experiment [2], 3%; in experiment [3], 26%. At Adenosine receptor A2b, the pKi is 6.05.

Turning to `CC1=C(C(=O)OCC2CC2)C(c2ccsc2)NC(=O)N1` (racemic), the values for the inhibition in experiment [1], in experiment [2] and in experiment [3] were 39%, 3% and 46%, respectively. The compound further showed a pKi at Adenosine receptor A2b of 6.14.

Take `CC1=C(c2ncc(C)o2)C(c2ccoc2)NC(=O)N1` (racemic): the figures for the inhibition in experiment [1], in experiment [2] and in experiment [3] were 21%, 1% and 14%, respectively. This compound also had a pKi on Adenosine receptor A2b of 6.10.

In the case of `CC1=C(C(=O)CC(C)C)C(c2ccsc2)NC(=O)N1` (racemic), the inhibition in experiment [1] was determined as 37%; in experiment [2], 14%; in experiment [3], 19%. In addition, the pKi on Adenosine receptor A2b is 6.00.

For `CC1=C(C(=O)OCC(C)C)C(c2ccco2)NC(=O)N1` (racemic), the inhibition in experiment [1] was found to be 27%; in experiment [2] it was 13%; in experiment [3] it was 36%. The compound further showed a pKi on Adenosine receptor A2b of 6.70.

Consider `CCCC(=O)C1=C(C)NC(=O)NC1c1ccco1` (racemic), for which the inhibition in experiment [1] stood at 1%; in experiment [2], 1%; in experiment [3], 6%. This compound also had a pKi on Adenosine receptor A2b of 6.09.

Regarding `CC1=C(C(=O)OCC2CC2)C(c2ccco2)NC(=O)N1` (racemic), the inhibition in experiment [1] worked out at 29%; in experiment [2], 1%; in experiment [3], 36%. In addition, the pKi at Adenosine receptor A2b was 6.86.
